Experimental data taken from ChEMBL document CHEMBL5260806, “Hydrogen peroxide activated quinone methide precursors with enhanced DNA cross-linking capability and cytotoxicity towards cancer cells” (Eur J Med Chem, 2017).
The source made the active and inactive calls.

Columns and labels:
MOLT-4 = assay: Anticancer activity against human MOLT-4 cells assessed as cell growth inhibition at 10 uM incubated for 48 hrs by sulforhodamine B assay; format: functional; conditions: read-out: GI
Outline: (§1)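 NCI DTP 60-cell-line screen run at National Cancer Institute. Cells grown in RPMI 1640 with 5% fetal bovine serum and 2 mM L-glutamine, seeded at 5,000–40,000 cells/well depending on doubling time. Single-dose screen at 10 µM gives growth percentage; dose-response series gives GI50.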

NCI-H226 [1] = assay: Anticancer activity against human NCI-H226 cells assessed as cell growth inhibition at 10 uM incubated for 48 hrs by sulforhodamine B assay; format: functional; conditions: read-out: GI; outline: as §1
NCI-H322M = assay: Anticancer activity against human NCI-H322M cells assessed as cell growth inhibition at 10 uM incubated for 48 hrs by sulforhodamine B assay; format: functional; conditions: read-out: GI; outline: as §1
NCI-H522 [2] = assay: Anticancer activity against human NCI-H522 cells assessed as cell growth inhibition at 10 uM incubated for 48 hrs by sulforhodamine B assay; format: functional; conditions: read-out: GI; outline: as §1
SF-295 = assay: Anticancer activity against human SF-295 cells assessed as cell growth inhibition at 10 uM incubated for 48 hrs by sulforhodamine B assay; format: functional; conditions: read-out: GI; outline: as §1
SF-539 = assay: Anticancer activity against human SF-539 cells assessed as cell growth inhibition at 10 uM incubated for 48 hrs by sulforhodamine B assay; format: functional; conditions: read-out: GI; outline: as §1
SNB-19 = assay: Anticancer activity against human SNB-19 cells assessed as cell growth inhibition at 10 uM incubated for 48 hrs by sulforhodamine B assay; format: functional; conditions: read-out: GI
U-251 [3] = assay: Anticancer activity against human U-251 cells assessed as cell growth inhibition at 10 uM incubated for 48 hrs by sulforhodamine B assay; format: functional; conditions: read-out: GI
UACC-62 = assay: Anticancer activity against human UACC-62 cells assessed as cell growth inhibition at 10 uM incubated for 48 hrs by sulforhodamine B assay; format: functional; conditions: read-out: GI
OVCAR-5 [4] = assay: Anticancer activity against human OVCAR-5 cells assessed as cell growth inhibition at 10 uM incubated for 48 hrs by sulforhodamine B assay; format: functional; conditions: read-out: GI; outline: as §1
NCI/ADR-RES [5] = assay: Anticancer activity against human NCI/ADR-RES cells assessed as cell growth inhibition at 10 uM incubated for 48 hrs by sulforhodamine B assay; format: functional; conditions: read-out: GI; outline: as §1
PC-3 = assay: Anticancer activity against human PC-3 cells assessed as cell growth inhibition at 10 uM incubated for 48 hrs by sulforhodamine B assay; format: functional; conditions: read-out: GI; outline: as §1
MCF7 = assay: Anticancer activity against human MCF7 cells assessed as cell growth inhibition at 10 uM incubated for 48 hrs by sulforhodamine B assay; format: functional; conditions: read-out: GI; outline: as §1
EKVX [6] = assay: Anticancer activity against human EKVX cells assessed as cell growth inhibition at 10 uM incubated for 48 hrs by sulforhodamine B assay; format: functional; conditions: read-out: GI
Outline: (§2)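 NCI-60 screen: cell lines grown in RPMI 1640 with 5% FBS and 2 mM L-glutamine, plated in 96-well plates at 5,000–40,000 cells/well depending on doubling time. Each line has one single-dose arm at 10 µM and one dose-response arm giving GI50.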

HOP-92 = assay: Anticancer activity against human HOP-92 cells assessed as cell growth inhibition at 10 uM incubated for 48 hrs by sulforhodamine B assay; format: functional; conditions: read-out: GI; outline: as §2
Malme-3M = assay: Anticancer activity against human Malme-3M cells assessed as cell growth inhibition at 10 uM incubated for 48 hrs by sulforhodamine B assay; format: functional; conditions: read-out: GI; outline: as §1
HL-60 = assay: Anticancer activity against human HL-60 cells assessed as cell growth inhibition incubated for 48 hrs by sulforhodamine B assay; format: functional; outline: as §2
K562 = assay: Anticancer activity against human K562 cells assessed as cell growth inhibition incubated for 48 hrs by sulforhodamine B assay; format: functional; outline: as §2
NCI-H226 [7] = assay: Anticancer activity against human NCI-H226 cells assessed as cell growth inhibition incubated for 48 hrs by sulforhodamine B assay; format: functional; outline: as §1
NCI-H23 = assay: Anticancer activity against human NCI-H23 cells assessed as cell growth inhibition incubated for 48 hrs by sulforhodamine B assay; format: functional; outline: as §1
NCI-H522 [8] = assay: Anticancer activity against human NCI-H522 cells assessed as cell growth inhibition incubated for 48 hrs by sulforhodamine B assay; format: functional; outline: as §1
HT-29 = assay: Anticancer activity against human HT-29 cells assessed as cell growth inhibition incubated for 48 hrs by sulforhodamine B assay; format: functional; outline: as §2
U-251 [9] = assay: Anticancer activity against human U-251 cells assessed as cell growth inhibition incubated for 48 hrs by sulforhodamine B assay; format: functional
M14 = assay: Anticancer activity against human M14 cells assessed as cell growth inhibition incubated for 48 hrs by sulforhodamine B assay; format: functional; outline: as §2
UACC-257 = assay: Anticancer activity against human UACC-257 cells assessed as cell growth inhibition incubated for 48 hrs by sulforhodamine B assay; format: functional
IGROV-1 = assay: Anticancer activity against human IGROV-1 cells assessed as cell growth inhibition incubated for 48 hrs by sulforhodamine B assay; format: functional; outline: as §2
OVCAR-5 [10] = assay: Anticancer activity against human OVCAR-5 cells assessed as cell growth inhibition incubated for 48 hrs by sulforhodamine B assay; format: functional; outline: as §1
NCI/ADR-RES [11] = assay: Anticancer activity against human NCI/ADR-RES cells assessed as cell growth inhibition incubated for 48 hrs by sulforhodamine B assay; format: functional; outline: as §1
ACHN = assay: Anticancer activity against human ACHN cells assessed as cell growth inhibition incubated for 48 hrs by sulforhodamine B assay; format: functional; outline: as §2
TK-10 = assay: Anticancer activity against human TK-10 cells assessed as cell growth inhibition incubated for 48 hrs by sulforhodamine B assay; format: functional
T47D = assay: Anticancer activity against human T47D cells assessed as cell growth inhibition incubated for 48 hrs by sulforhodamine B assay; format: functional
EKVX [12] = assay: Anticancer activity against human EKVX cells assessed as cell growth inhibition incubated for 48 hrs by sulforhodamine B assay; format: functional; outline: as §2
786-0 = assay: Anticancer activity against human 786-0 cells assessed inhibition of cell growth after 48 hrs by CellTiter-Glo luminescent assay; format: functional, cell-based; conditions: 786-0, 48 h
Outline: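 Renal lines grown in RPMI 1640 with 5% FBS and 2 mM L-glutamine, plated at 5,000–10,000 cells/well in 384-well plates and held 2–3 h at 37 °C, 5% CO2. Compounds were made as 20 mM DMSO stocks, given as ten 2-fold serial dilutions diluted 1:100 into cells, and incubated 48 h. Read-out was CellTiter-Glo luminescence after 10 min at room temperature.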

[13] = Anticancer activity against human CLL cells assessed as reduction in cell viability incubated for 24 hrs by Annexin/PI staining based fluorescence assay; format: functional
Outline: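 CLL lymphocytes were taken from patients' peripheral blood (n=3) by Ficoll-Hypaque, suspended in 10% autologous plasma in RPMI, and exposed to 1, 5, 10, 20, 50 and 100 µM. Viability was measured by annexin V/propidium iodide binding. IC50 comes from one representative patient.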

CLL cell [14] = assay: Induction of DNA damage in chronic lymphocytic leukemia patient lymphocytes assessed as gamma-H2Ax phosphorylation at Ser139 residue at 10 uM after 24 hrs by FITC-staining based flow cytometry; format: functional; conditions: Homo sapiens
Outline: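 Patient CLL lymphocytes, Ficoll-hypaque isolated, in RPMI with 10% autologous plasma, untreated or exposed to 10 µM for 24 h. Cells washed in PBS, fixed in ice-cold 70% ethanol and held at −20 °C. Then permeabilised, stained with FITC anti-H2AX Ser139 antibody and read by flow cytometry.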

CLL cell [15] = assay: Induction of DNA damage in chronic lymphocytic leukemia patient lymphocytes assessed as apoptosis rate at 10 uM after 24 hrs by annexin/PI staining based flow cytometry; format: functional; conditions: Homo sapiens

COc1cc(CBr)c(B2OC(C)(C)C(C)(C)O2)c(CBr)c1
< 50%: inhibition of growth at 10 µM (MOLT-4) | inhibition of growth at 10 µM (NCI-H226 [1]) | inhibition of growth at 10 µM (NCI-H322M) | inhibition of growth at 10 µM (NCI-H522 [2]) | inhibition of growth at 10 µM (SF-295) | inhibition of growth at 10 µM (SF-539) | inhibition of growth at 10 µM (SNB-19) | inhibition of growth at 10 µM (U-251 [3]) | inhibition of growth at 10 µM (UACC-62) | inhibition of growth at 10 µM (OVCAR-5 [4]) | inhibition of growth at 10 µM (NCI/ADR-RES [5]) | inhibition of growth at 10 µM (PC-3) | inhibition of growth at 10 µM (MCF7) | inhibition of growth at 10 µM (EKVX [6]) | inhibition of growth at 10 µM (HOP-92) | inhibition of growth at 10 µM (Malme-3M)
active: Activity (CLL cell [14]) | Activity (CLL cell [15])
28.4 µM: IC50 [13]
2 µM: GI50 (HL-60) | GI50 (K562) | GI50 (NCI-H226 [7]) | GI50 (NCI-H23) | GI50 (NCI-H522 [8]) | GI50 (HT-29) | GI50 (U-251 [9]) | GI50 (M14) | GI50 (UACC-257) | GI50 (IGROV-1) | GI50 (OVCAR-5 [10]) | GI50 (NCI/ADR-RES [11]) | GI50 (ACHN) | GI50 (TK-10) | GI50 (T47D) | GI50 (EKVX [12])
10.8 µM: IC50 (786-0)
